From PubChem
DNMT1 block = human DNMT1 methyltransferase inhibitors, primary screen, biochemical, molecular beacon, fluorescence, HinP1I cleavage, uHTS; DNA (cytosine-5)-methyltransferase 1 (Homo sapiens), P26358; inhibition (reported as % activation of signal), % at 10 µM; 360,000 compounds, 0.83% hits; AID 588458, 2011; in the data active = inhibition above about 50%
NadD inh = inhibitors of S. aureus NadD, primary screen, biochemical, colorimetric, uHTS. Nicotinate-nucleotide adenylyltransferase NadD (Staphylococcus aureus N315). purified NadD enzyme, colorimetric absorbance read-out. inhibition, % at 20 µM. 360,000 compounds, 0.78% hits; in the data active = inhibition above about 26%
Scp-1 inhibitor = Scp-1 phosphatase inhibitors, primary screen, biochemical, colorimetric, uHTS; AID 493091, 2011; inhibition, % at 20 µM; 340,000 compounds, 0.88% hits; Recombinant Scp1, phosphopeptide, malachite green phosphate absorbance;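 active = inhibition above about 50% at 20 µM, limit read from the data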;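 also: plate controls were DMSO wells with enzyme for no effect and wells lacking enzyme for full effect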
Target sequence (Q9GZU7 76-261 limits assumed): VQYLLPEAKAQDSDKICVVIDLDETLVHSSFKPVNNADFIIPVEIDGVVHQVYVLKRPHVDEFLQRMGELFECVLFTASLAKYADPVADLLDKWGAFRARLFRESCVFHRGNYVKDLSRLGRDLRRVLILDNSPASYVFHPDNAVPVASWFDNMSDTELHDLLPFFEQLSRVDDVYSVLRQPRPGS
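Incubation: 45 min enzyme reaction at room temperature / System: truncated SCP-1 phosphatase (76-261aa) / Reagent: Phospho 17-mer peptide substrate / Buffer or medium: Acidic Tris acetate buffer with magnesium and detergent / Signal: absorbance at 630 nm / Doses: one concentration, 20 µM, with 1.0% DMSO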
LMPTP inh = LMPTP phosphatase inhibitors, primary screen, biochemical, fluorescence intensity, uHTS | inhibition, % at 20 µM | Low molecular weight phosphotyrosine protein phosphatase (Homo sapiens), P24666 | AID 651560, 2012 | recombinant LMPTP-A, OMFP fluorogenic substrate | 360,000 compounds, 0.22% hits;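 active = compounds that cut the enzyme signal by at least half of the control window in the single-dose screen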;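 also: plate controls were DMSO wells with enzyme plus substrate for no effect and substrate without enzyme for full effect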
Target sequence (P24666 whole entry, looked up): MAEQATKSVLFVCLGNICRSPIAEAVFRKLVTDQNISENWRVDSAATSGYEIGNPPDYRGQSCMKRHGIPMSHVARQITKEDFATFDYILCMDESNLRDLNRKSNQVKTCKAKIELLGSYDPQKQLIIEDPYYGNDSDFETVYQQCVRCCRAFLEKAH
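Buffer or medium: Bis-Tris pH 6.0, DTT, detergent; Assay system: LMPTP-A enzyme; Quantity: 0.625 nM enzyme; Detection: endpoint fluorescence intensity; Times: 50 min dark incubation at room temperature; Controls: substrate-only low control, DMSO enzyme-plus-substrate high control; Doses: single 20 µM dose; Read-out: percent inhibition versus substrate-only and uninhibited controls; Reagent: 400 µM OMFP.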
SUMO1 PPI mod = modulators of SUMO1 protein-protein interactions, primary screen, biochemical, uHTS. Small ubiquitin-related modifier 1 (Homo sapiens), P63165. AID 602429, 2012. SUMO1 binding to a labelled peptide, TR-FRET, 1 h. 360,000 compounds, 0.33% hits. inhibition, % at 20 µM; in the data active = inhibition above about 37%
Target sequence (P63165 whole entry, looked up): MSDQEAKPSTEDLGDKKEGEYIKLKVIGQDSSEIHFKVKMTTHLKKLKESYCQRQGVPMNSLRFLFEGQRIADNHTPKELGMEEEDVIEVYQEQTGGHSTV
STEP block = STEP phosphatase inhibitors, primary screen, biochemical, fluorescence intensity, uHTS. Tyrosine-protein phosphatase non-receptor type 5 (Homo sapiens), P54829. recombinant STEP, OMFP fluorogenic substrate. inhibition, % at 20 µM. 360,000 compounds, 0.25% hits. AID 588621, 2011;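 active = inhibition at 20 µM, scaled per plate between control wells, above about 37%, limit read from the data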;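 also: 0% = DMSO with enzyme and substrate and 100% = substrate only without enzyme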
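System: STEP (striatal-enriched tyrosine phosphatase) enzyme, cell-free; medium: Bis-Tris pH 6.0 buffer with DTT, detergent; dosing: 20 µM, 1% DMSO; times: reaction 20 min, ambient temperature; detection: fluorescence, 480/540 nm; read-out basis: normalized % inhibition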
Scp1 confirm = Scp-1 phosphatase inhibitors, retest, confirmation, biochemical, colorimetric, single concentration; 2,500 compounds, 61% hits; AID 540281, 2011; inhibition, % at 20 µM; shares compounds with Scp-1 inhibitor; recombinant SCP-1 catalytic domain, phosphate release, malachite green absorbance;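 also: plate controls were DMSO with enzyme for no effect and buffer wells lacking enzyme for full effect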
Scp-1 MG ctr = colorimetric readout interference by compounds, confirmation, artefact control for Scp-1 inhibitor project, biochemical, single concentration; Colorimetric interference counterscreen, malachite green absorbance 630 nm; 2,500 tested, under 10 active; apparent inhibition (interference), % at 20 µM; shares compounds with Scp-1 inhibitor; AID 540313, 2011;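 also: compounds added after enzyme reaction finished so only phosphate colour detection is probed; plate controls were DMSO wells with completed Scp-1 reaction for no effect and substrate wells lacking enzyme for full effect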
Scp-1 Tm shift = Scp-1 binding by thermal shift, confirmation, orthogonal assay for Scp-1 inhibitor project, biophysical, differential scanning fluorimetry. shares compounds with Scp-1 inhibitor. Recombinant SCP1, Sypro Orange thermal shift Tm. thermal shift relative to vanadate control, % at 40 µM. 1,500 compounds, 25% hits. AID 540329, 2011;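 active = substances whose mean melting-temperature shift, as a percentage of the reference inhibitor's shift, reaches about 5.3%, limit read from the data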;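 also: 0% = Tm of DMSO wells and 100% = Tm with sodium orthovanadate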
DNMT1 inh conf = DNMT1 methyltransferase inhibitor retest, confirmation, biochemical, molecular beacon, fluorescence, single concentration; shares compounds with DNMT1 block; DNMT1 molecular beacon HinP1I cleavage; inhibition, % at 10 µM; 2,300 compounds, 8% hits; AID 602385, 2012;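 active = average inhibition of at least 30% in the single-concentration confirmation test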
Beacon interf = beacon fluorescence artifact counter-screen | 2,300 compounds, 1% hits | shares compounds with DNMT1 block | activation (fluorescence interference), % at 10 µM | AID 602387 | DNMT1 molecular beacon spectral interference counterscreen, fluorescence 485/520;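 active = activation of at least 30% at 10 µM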;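 also: DNMT1 catalytic domain with a HinP1I cleavage step and a FAM/dabcyl DNA beacon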
STEP conf = STEP phosphatase inhibitor hit confirmation, biochemical, fluorescence intensity, single concentration. shares compounds with STEP block. recombinant STEP, OMFP fluorogenic substrate. inhibition, % at 20 µM. 520 compounds, 32% hits. AID 623866, 2012; call rule not given here;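 also: 0% = enzyme with substrate plus DMSO and 100% = substrate without enzyme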
NadD inh conf = inhibitors of S. aureus NadD, confirmation, biochemical, colorimetric, single concentration; inhibition, % at 20 µM; purified S. aureus NadD, colorimetric enzyme assay; shares compounds with NadD inh; 2,000 compounds, 13% hits; AID 624309, 2012; in the data active = inhibition mostly above about 42%, no sharp cut-off; inactive = mostly below about 42%
Starred values were filed as active, the others as inactive; · = no result given. Compounds with a hit are over-represented: about 2.4% of the library has one in this group of screens.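 The calls were made as follows, unless noted: active = inhibition of at least 30% at 20 µM; inactive = the rest.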

SMILES | DNMT1 block | NadD inh | Scp-1 inhibitor | LMPTP inh | SUMO1 PPI mod | STEP block | Scp1 confirm | Scp-1 MG ctr | Scp-1 Tm shift | NadD inh conf | others
Cc1ccc(OCC(=O)Nc2nnc(S(=O)(=O)N3CCCCC3)s2)cc1 | 89* | 49* | 71* | 31 | 43* | 3 | 57* | -20 | 5.7* | 18 | DNMT1 inh conf=13;Beacon interf=0
COc1ccccc1CCC(=O)OCC(=O)Nc1cc(C)nn1-c1ccccc1 | 0 | 0 | -4 | 0 | 3 | 1 | · | · | · | ·
Cn1cc(Cc2ccc(C(=O)N3CCCCC3)cn2)c2ccccc21 | -2 | 8 | · | -1 | -6 | 5 | · | · | · | ·
Nc1nc(SCc2ccc(Cl)cc2Cl)nc2nc3c(cc12)CCCC3 | 90* | 36* | 97* | 27 | 2 | 10 | 76* | 6 | 4 | 16 | DNMT1 inh conf=0;Beacon interf=-1
COc1ccc(/C=N/NC(C)(C)C)c(OC)c1 | -4 | 0 | -5 | -1 | -2 | 1 | · | · | · | ·
CCCCNc1nc2c(S(=O)(=O)c3ccccc3)nnn2c2ccccc12 | 15 | 2 | -1 | 0 | -34 | 1 | · | · | · | ·
Cc1ccc(-n2c(=O)c3cc4c(=O)n(-c5ccc(C)c(C)c5)c(=O)c4c(C(=O)c4ccc(C(=O)O)cc4)c3c2=O)cc1C | 34 | 34* | 91* | 83* | 90* | 97* | 75* | -11 | 10* | 11
CC1CCN(CC(O)COC2CC(C)CC(C)(C)C2)CC1 (stereo unspecified) | 1 | -4 | 18 | -2 | 4 | -1 | · | · | · | ·
CC1NC(=O)NC1CCCCCC(=O)Nc1ccc(F)c(Cl)c1 (stereo unspecified) | -3 | -9 | 0 | -1 | 0 | 1 | 0 | -7 | · | ·
CCOC(=O)C1=C(O)/C(=C/c2ccc(CNC(=O)C(=O)Nc3ccc(C)cc3)o2)N=C1C | 90* | 46* | 69* | 28 | 20 | 3 | 2 | -17 | · | 6 | DNMT1 inh conf=23;Beacon interf=-2
CCN(CC(=O)Nc1c(F)cccc1F)C(=O)Cn1c(=O)cnc2ccccc21 | 5 | 4 | -6 | -10 | -9 | -2 | · | · | · | ·
COc1ccc(CCN2CC(C(=O)NCCc3ccccc3C)CCC2=O)cc1 (stereo unspecified) | 0 | 0 | -5 | 1 | -9 | 0 | · | · | · | ·
CC(C)C[C@H]1CNC(=O)C(=O)N1C[C@H](C)NC(=O)Cc1ccccc1 | 3 | -8 | -6 | -2 | -6 | 0 | 2 | -5 | · | ·
C=CCN1C(=O)C(=O)N(CC(=O)NCC(=O)Nc2ccc(F)c(F)c2F)C1=O | 6 | -3 | -2 | -1 | 4 | -2 | -9 | -3 | · | ·
O=C(Nc1ccc2oc(-c3cccnc3)nc2c1)c1ccc2c(c1)OCCO2 | 39 | 33* | 52* | 54* | 11 | 38 | 45* | -5 | -4 | 3
CCn1c(=S)sc2c(=O)n(CC(=O)Nc3ccccc3C(F)(F)F)c(C)nc21 | 28 | 4 | 68* | 67* | 8 | 87* | 26 | -17 | · | · | STEP conf=8
C=CCN1C(=O)C(CC(=O)Nc2ccc(OCCC)cc2)N(CCCN2CCN(Cc3ccccc3)CC2)C1=S (stereo unspecified) | 3 | 6 | 6 | -2 | 2 | -1 | · | · | · | ·
CN(C)c1ccc(C(=O)OCC(=O)Nc2ccc(S(N)(=O)=O)cc2)cc1 | 7 | 4 | 99* | 18 | 58* | 40* | 75* | -16 | 11* | · | STEP conf=101*
Cc1cc(C(=O)NCc2ccco2)c2ccccc2n1 | -2 | -3 | -11 | 0 | -4 | 0 | · | · | · | ·
Cc1nc2c(c(=O)n1CCC1=CCCCC1)c1nc3ccccc3nc1n2/N=C/c1ccco1 | 76* | 49* | 58* | 32 | 26 | 4 | 41* | -9 | 6.1* | 18 | DNMT1 inh conf=1;Beacon interf=-1
O=C(Nc1ccc(N2CCOCC2)cc1N1CCOCC1)c1ccc(Br)cc1 | -4 | -1 | 4 | -1 | 6 | 0 | · | · | · | ·
COC(=O)[C@H](CC(C)C)N1Cc2cc(OC)cc(OC)c2-c2ccccc2S1(=O)=O | 2 | 37* | 98* | 0 | 14 | 0 | 50* | -26 | -4 | 48*
O=C(Nc1cc(C(=O)N2CCN(c3ccccc3O)CC2)ccc1Cl)c1cccs1 | -19 | 2 | -4 | 0 | -2 | 2 | · | · | · | ·
CCOC(=O)Cn1c(=NC(=O)c2sc3ccccc3c2Cl)sc2cc(S(N)(=O)=O)ccc21 | 36 | 51* | 67* | 58* | 3 | 14 | 75* | -12 | 7.9* | -2
